# Results as given in ChEMBL document CHEMBL5126596, “Design and synthesis of a novel non peptide CN-NFATc signaling inhibitor for tumor suppression in triple negative breast cancer” (Eur J Med Chem, 2022).
# Activity calls are given as the source filed them. The rule behind the calls is not given here.
# How the values were obtained:
# [1] = target: Protein phosphatase 3 catalytic subunit alpha (Homo sapiens) (UniProt Q08209); experiment: Displacement of carboxyfluorescein labelled NFATc2 derived PRIEIT peptide from human CNAalpha (2 to 347 residues) at 10 to 100 uM preincubated for 15 mins followed by CF-PRIEIT addition and measured after 15 mins by fluorescence polarization assay; details: dose 10-100 µM, time 30.0 min
# How it was run: (§1)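 FP competition assay: 10 µM human CNAα (residues 2–347) preincubated with compound for 15 min at rt. CF-tagged NFATc2 SPRIEIT peptide (10 nM) then added for a further 15 min. Read at excitation 485 nm / emission 535 nm. Triplicates from at least three independent experiments.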
# [2] = target: T1, Nuclear factor of activated T-cells, cytoplasmic 1 (Homo sapiens) (UniProt O95644); experiment: Inhibition of NFATC activity in HEK293T cells preincubated for 2 hrs followed by ionomycin/phorbol 12-myristate 13-acetate stimulation and measured after 4 hrs by luciferase reporter assay; format: cell-based; details: dose 0.1-50 µM, time 6.0 hrs, DDE = dose-dependent effect
# T1 sequence (whole entry): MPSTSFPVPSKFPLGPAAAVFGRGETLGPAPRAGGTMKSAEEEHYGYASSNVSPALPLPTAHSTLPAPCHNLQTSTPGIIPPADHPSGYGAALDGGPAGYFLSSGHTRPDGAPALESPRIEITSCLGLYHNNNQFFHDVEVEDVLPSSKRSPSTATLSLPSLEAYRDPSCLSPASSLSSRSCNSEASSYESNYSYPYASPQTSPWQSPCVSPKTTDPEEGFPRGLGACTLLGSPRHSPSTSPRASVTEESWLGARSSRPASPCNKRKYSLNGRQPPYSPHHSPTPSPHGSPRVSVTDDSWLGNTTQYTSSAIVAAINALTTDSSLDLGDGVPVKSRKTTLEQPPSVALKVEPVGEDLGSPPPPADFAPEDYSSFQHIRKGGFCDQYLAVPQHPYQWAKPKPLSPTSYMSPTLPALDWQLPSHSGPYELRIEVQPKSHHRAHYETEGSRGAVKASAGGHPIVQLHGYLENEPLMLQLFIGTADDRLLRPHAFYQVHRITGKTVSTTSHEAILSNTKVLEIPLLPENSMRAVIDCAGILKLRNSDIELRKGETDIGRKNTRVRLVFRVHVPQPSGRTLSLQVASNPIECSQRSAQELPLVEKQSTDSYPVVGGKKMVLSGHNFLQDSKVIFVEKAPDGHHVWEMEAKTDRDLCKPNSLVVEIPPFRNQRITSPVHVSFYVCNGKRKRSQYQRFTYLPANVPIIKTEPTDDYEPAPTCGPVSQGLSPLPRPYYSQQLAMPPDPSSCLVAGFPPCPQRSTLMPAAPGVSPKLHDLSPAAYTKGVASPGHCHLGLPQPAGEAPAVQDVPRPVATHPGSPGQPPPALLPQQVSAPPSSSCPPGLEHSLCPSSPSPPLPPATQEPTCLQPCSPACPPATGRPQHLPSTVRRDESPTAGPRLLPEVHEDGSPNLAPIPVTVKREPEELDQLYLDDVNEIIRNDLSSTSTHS
# How it was run: (§2)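 HEK 293T cells (7.5 × 10⁴/well) co-transfected by CaCl₂ method with 100 ng 3xNFAT-luc and 1 ng pRLnull as transfection control. At 24 h, compound added for 2 h, then stimulated with 1 µM ionomycin, PMA and CaCl₂ for 4 h (20 ng/ml PMA and 2 mM CaCl₂ per figure legend). Luciferase read from crude extracts, relative to stimulated no-compound control (100%). Single doses 50 and 5 μM; dose-response 0.1–50 μM. IC50 by nonlinear regression; 3 experiments in triplicate.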
# [3] = target: T1, Nuclear factor of activated T-cells, cytoplasmic 1 (Homo sapiens); experiment: Inhibition of NFATC activity in HEK293T cells at 50 uM preincubated for 2 hrs followed by ionomycin/phorbol 12-myristate 13-acetate stimulation and measured after 4 hrs by luciferase reporter assay; format: cell-based; details: time 6.0 hrs; how it was run: as §2
# [4] = target: T1, Nuclear factor of activated T-cells, cytoplasmic 1 (Homo sapiens); experiment: Inhibition of NFATC activity in human CD4+ T cells assessed as reduction of IL-2 secretion preincubated for 2 hrs followed by anti-CD3/CD28 stimulation and measured after 48 hrs by ELISA; format: cell-based; details: CD4+ve Th
# How it was run: (§3)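 Donor CD4⁺ T cells (1 × 10⁵/well) treated with 10 or 1 μM compound for 2 h. Compound left in place during activation with anti-CD3/CD28 beads (10 cells/bead). IL-2 and IFNγ measured by ELISA in supernatants after 48 h. Mean ± SEM.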
# [5] = target: T1, Nuclear factor of activated T-cells, cytoplasmic 1 (Homo sapiens); experiment: Inhibition of NFATC activity in HEK293T cells at 5 to 50 uM preincubated for 2 hrs followed by ionomycin/phorbol 12-myristate 13-acetate stimulation and measured after 4 hrs by luciferase reporter assay; format: cell-based; details: dose 5-50 µM, time 6.0 hrs; how it was run: as §2
# CD4+ve Th = experiment: Immunosuppressive activity in human CD4+ve Th cells assessed as inhibition of T cell proliferation […] by [3H]-thymidine incorporation based scintillation counter method; format: functional; details: dose <= 10.0 µM, DDE = dose-dependent effect
# [6] = target: T1, Nuclear factor of activated T-cells, cytoplasmic 1 (Homo sapiens); experiment: Inhibition of NFATC activity in human PBMC cells assessed as reduction of IFN gamma gene expression preincubated for 2 hrs followed by ionomycin/phorbol 12-myristate 13-acetate stimulation and measured after 4 hrs byRT-PCR analysis; format: cell-based; details: dose 2-50 µM, time 6.0 hrs, DDE = dose-dependent effect
# How it was run: (§4)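 Isolated hPBMC treated with compound at 50, 10 and 2 μM for 2 h. Stimulated without washout with 1 μM ionomycin, 20 nM PMA and 10 mM CaCl₂ for 4 h. RNA extracted and 1 μg reverse-transcribed; qPCR run with UPL probes. Fold change by ΔΔCT. Mean ± SD of 3 independent experiments in triplicate.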
# [7] = target: T1, Nuclear factor of activated T-cells, cytoplasmic 1 (Homo sapiens); experiment: Inhibition of NFATC activity in human PBMC cells assessed as reduction of IL2 gene expression preincubated for 2 hrs followed by ionomycin/phorbol 12-myristate 13-acetate stimulation and measured after 4 hrs by RT-PCR analysis; format: cell-based; details: dose 2-50 µM, time 6.0 hrs, DDE = dose-dependent effect; how it was run: as §4
# [8] = target: T1, Nuclear factor of activated T-cells, cytoplasmic 1 (Homo sapiens); experiment: Inhibition of NFATC activity in human CD4+ T cells assessed as reduction of IFN gamma secretion preincubated for 2 hrs followed by anti-CD3/CD28 stimulation and measured after 48 hrs by ELISA; format: cell-based; details: CD4+ve Th; how it was run: as §3
# [9] = target: Protein phosphatase 3 catalytic subunit alpha (Homo sapiens) (UniProt Q08209); experiment: Displacement of carboxyfluorescein labelled NFATc2 derived PRIEIT peptide from human CNAalpha (2 to 347 residues) at 100 uM preincubated for 15 mins followed by CF-PRIEIT addition and measured after 15 mins by fluorescence polarization assay; details: time 30.0 min; how it was run: as §1
# [10] = target: Protein phosphatase 3 catalytic subunit alpha (Homo sapiens) (UniProt Q08209); experiment: Displacement of carboxyfluorescein labelled NFATc2 derived PRIEIT peptide from human CNAalpha (2 to 347 residues) at 10 uM preincubated for 15 mins followed by CF-PRIEIT addition and measured after 15 mins by fluorescence polarization assay; details: time 30.0 min; how it was run: as §1
# [11] = Toxicity in BALB/c mouse xenografted with mouse 4T1 cells assessed as effect on body weight at 50 mg/kg, […]; format: organism-based; details: in vivo, ip
# [12] = Toxicity in BALB/c mouse assessed as clinical signs of abnormal constitution at 50 mg/kg, ip administered for 5 days and measured on day 7; format: organism-based; details: in vivo, 168 h, time 7 day
# How it was run: (§5)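 BALB/c mice given 50 mg/kg ip daily, Monday to Friday, and killed on day seven. Monitored for macroscopic clinical signs, behavior, weight loss and general health.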
# [13] = Toxicity in BALB/c mouse assessed as loss of body weight at 50 mg/kg, ip administered for 5 days and measured on day 7; format: organism-based; details: in vivo, 120 h, time 5 day; how it was run: as §5
# 4T1 [14] = experiment: Antitumor activity against mouse 4T1 cells xenografted in BALB/c mouse assessed as decrease in tumor weight at 50 mg/kg, ip measured after 15 days; details: time 15.0 day
# [15] = Toxicity in BALB/c mouse assessed as aberrant behavior at 50 mg/kg, ip administered for 5 days and measured on day 7; format: organism-based; details: in vivo, 120 h, time 5 day; how it was run: as §5
# [16] = Toxicity in BALB/c mouse xenografted with mouse 4T1 cells assessed as effect on health conditions at 50 mg/kg, […]; format: organism-based; details: in vivo, ip
# 4T1 [17] = experiment: Anti-angiogenesis activity against mouse 4T1 cells xenografted in BALB/c mouse at 50 mg/kg, ip measured after 15 days by anti-CD31 staining based immunohistochemistry analysis; format: functional, organism-based; details: time 15.0 day
# [18] = Toxicity in BALB/c mouse xenografted with mouse 4T1 cells assessed as effect on body weight at 5 mg/kg, […]; format: organism-based; details: in vivo, ip, 120 h, time 5 day
# 4T1 [19] = experiment: Anti-angiogenesis activity against mouse 4T1 cells xenografted in BALB/c mouse at 5 mg/kg, ip measured after 15 days by anti-CD31 staining based immunohistochemistry analysis; format: functional, organism-based; details: time 15.0 day
# 4T1 [20] = experiment: Antitumor activity against mouse 4T1 cells xenografted in BALB/c mouse assessed as decrease in tumor weight at 50 mg/kg, ip measured after 15 days; format: functional, organism-based; details: time 15.0 day
# How it was run: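 Female BALB/c mice (8 weeks, 18–19 g) given 0.5 × 10⁶ 4T1 cells in 1:1 DMEM/Matrigel into the number four mammary fat pad. Treatment began at day 11, once tumors exceeded 100 mm³, with randomization to groups of 9–10. Dosing was ip, daily Monday to Friday, for 15 days with DMSO vehicle. Tumors were then excised and weighed; body weight and health were followed.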
# [21] = Toxicity in BALB/c mouse xenografted with mouse 4T1 cells assessed as effect on health conditions at 5 mg/kg, […]; format: organism-based; details: in vivo, ip, time 5 day
smiles,measurement,setting,value
O=C(CNC(=O)c1ccc2[nH]ccc2c1)Nc1cccc(S(=O)(=O)N2CCCCC2)c1,Activity,[1],Active
same,inhibition,[2],Dde
same,inhibition,[3],60%
CS(=O)(=O)NCc1cccc(NC(=O)c2csc3ccccc23)c1,inhibition,[4],Active
same,inhibition,[5],80%
same,Activity,CD4+ve Th,Dde
same,Activity,[6],Dde
same,inhibition,[2],Dde
same,Activity,[7],Dde
same,inhibition,[8],Active
same,Activity,[9],Active
CS(=O)(=O)NCc1cccc(NC(=O)Cc2ccsc2)c1,Activity,[10],Active
same,Activity,[9],Active
same,inhibition,[3],60%
O=C(O)CNS(=O)(=O)c1cccc(NC(=O)CNC(=O)c2csc3ccccc23)c1,Activity,[1],Active
same,inhibition,[3],60%
CCc1ccc(C(=O)Nc2cccc(CNS(C)(=O)=O)c2)cc1,Activity,[9],Active
same,inhibition,[3],60%
O=C(O)CNS(=O)(=O)c1cccc(NC(=O)CNC(=O)OCc2ccccc2)c1,Activity,[1],Active
same,inhibition,[3],60%
CNc1ccc(C(=O)NCC(=O)Nc2cccc(S(=O)(=O)NCC(=O)O)c2)cc1,Activity,[1],Active
same,inhibition,[3],60%
Cc1ccc(C(=O)NCC(=O)Nc2cc(S(=O)(=O)Nc3ccc(Cl)cc3)ccc2Cl)s1,Activity,[1],Active
same,Activity,[11],Non-Toxic
same,inhibition,[4],Active
same,Activity,[12],Non-Toxic
same,inhibition,[5],80%
same,Activity,CD4+ve Th,Dde
same,Activity,[6],Dde
same,inhibition,[2],Dde
same,Activity,[13],Non-Toxic
same,Activity,[7],Dde
same,Activity,4T1 [14],Active
same,inhibition,[8],Active
same,Activity,[15],Non-Toxic
same,Activity,[16],Non-Toxic
CCc1ccc(C(=O)NCC(=O)Nc2cccc(S(=O)(=O)NCC(=O)O)c2)cc1,Activity,[1],Active
same,inhibition,[3],60%
O=C(O)CNS(=O)(=O)c1cccc(NC(=O)CNC(=O)c2cnc3ccccc3c2)c1,Activity,[1],Active
same,inhibition,[3],60%
O=C(O)CNS(=O)(=O)c1cccc(NC(=O)CNC(=O)Cc2ccsc2)c1,Activity,[1],Active
same,inhibition,[3],60%
CS(=O)(=O)NCc1cccc(NC(=O)c2ccc3[nH]ccc3c2)c1,Activity,[1],Active
same,Activity,[11],Non-Toxic
same,inhibition,[4],Active
same,Activity,[12],Non-Toxic
same,inhibition,[5],80%
same,Activity,CD4+ve Th,Dde
same,Activity,[6],Dde
same,Activity,4T1 [17],Active
same,Activity,[10],Active
same,inhibition,[2],Dde
same,Activity,[13],Non-Toxic
same,Activity,[7],Dde
same,Activity,4T1 [14],Active
same,inhibition,[8],Active
same,Activity,[9],Active
same,Activity,[15],Non-Toxic
same,Activity,[16],Non-Toxic
C=CC[C@@H]1/C=C(\C)C[C@H](C)C[C@H](OC)[C@H]2O[C@@](O)(C(=O)C(=O)N3CCCC[C@H]3C(=O)O[C@H](/C(C)=C/[C@@H]3CC[C@@H](O)[C@H](OC)C3)[C@H](C)[C@@H](O)CC1=O)[C@H](C)C[C@@H]2OC [TACROLIMUS ANHYDROUS],Activity,[18],Non-Toxic
same,Activity,4T1 [19],Active
same,Activity,4T1 [20],Active
same,Activity,[21],Non-Toxic
